# This excerpt belongs to a sample that is enriched for hits.
# Pf Dd2 inh – P. falciparum Dd2 growth inhibition; SYBR Green, 72 h; active compounds read low; 94,000 compounds, 2.3% hits; AID 1159554; activity change, % at 10 µM; in the data active = activity change below about -80%; inconclusive = no clear call, values can overlap the other calls
# GASC1 inh – blocks human GASC-1 (KDM4C) demethylase activity; Q9H3R0; inhibition, % at 12.5 µM; 96,000 compounds, 0.15% hits; GST-KDM4C 2-372, H3K9me3 peptide, LANCE TR-FRET;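 active = mean replicate inhibition above about 25%, with at least 55% of replicates also reaching it, limit read from the data, passing the limit was not always enough; inconclusive = only one of those two conditions met; inactive = neither condition met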
# Target sequence (Q9H3R0 2-372 limits assumed): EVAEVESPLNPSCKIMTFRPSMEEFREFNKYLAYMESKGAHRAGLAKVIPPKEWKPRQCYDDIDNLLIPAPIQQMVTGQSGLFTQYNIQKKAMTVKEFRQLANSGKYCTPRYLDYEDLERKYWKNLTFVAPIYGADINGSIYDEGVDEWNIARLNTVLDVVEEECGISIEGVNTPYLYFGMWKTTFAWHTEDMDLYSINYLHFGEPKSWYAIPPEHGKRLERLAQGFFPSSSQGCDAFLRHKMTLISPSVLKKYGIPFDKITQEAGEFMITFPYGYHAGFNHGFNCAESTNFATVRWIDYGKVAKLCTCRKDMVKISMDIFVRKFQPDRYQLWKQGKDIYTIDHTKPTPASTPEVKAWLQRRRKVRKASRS
#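 System: N-terminal GST-fused human GASC-1 (KDM4C) fragment, residues 2-372 / Amount: 10 nM GST-KDM4C in enzyme reaction / Also added: H3K9me3 peptide with Fe(II)/2OG / Times: 30 min demethylation and 1 h detection at room temperature / Signal: LANCE TR-FRET / Read-out basis: Fall in 671/618 emission ratio as inhibition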
# IDH1 R132H inh – inhibitors of human IDH1 R132H | O75874 | IDH1 R132H reductase, diaphorase/resazurin fluorescence, 60 min | inhibition, % at 10 µM | 70,000 compounds, 0.18% hits | AID 624101; in the data active = inhibition above about 34%; inconclusive = no clear call, values can overlap the other calls; inactive = below about 11%;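 also: 0% = DMSO and 100% = no enzyme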
# Starred values were filed as active, the others as inactive; ? = inconclusive; · = no result shown.
SMILES,Pf Dd2 inh,GASC1 inh,IDH1 R132H inh
COc1ccc(NC(=O)Nc2ccc3c(c2)C(=O)N([C@H](C)CO)C[C@@H](C)[C@H](CN(C)S(=O)(=O)c2ccc(C)cc2)OCCCC[C@@H](C)O3)cc1,-75,-1,·
COc1ccc(S(=O)(=O)Nc2ccc3c(c2)C(=O)N([C@@H](C)CO)C[C@H](C)[C@H](CN(C)S(=O)(=O)c2ccc(Cl)cc2)OCCCC[C@@H](C)O3)cc1,-61,-2,·
CCC(=O)N1C[C@@H](C)[C@H](OC)CN(C)C(=O)c2cc(NC(=O)CC(F)(F)F)ccc2OC[C@@H]1C,-1,1,·
CN1C(=O)c2cc(NC(=O)C3CC3)ccc2OC[C@H]2O[C@@H](CC(=O)O)CC[C@@H]21,21,44*,·
C[C@@H]1O[C@@H](O[C@H]2[C@@H]3C=CO[C@@H](O[C@@H]4O[C@H](CO)[C@@H](O)[C@H](O)[C@H]4O)[C@@H]3[C@@]3(CO)O[C@@H]23)[C@H](O)[C@H](O)[C@H]1OC(=O)/C=C/c1ccccc1,·,·,4
COc1ccc2c3c([nH]c2c1)[C@@H](CO)N(C(=O)Nc1ccc(F)cc1)CC31CN(C(=O)Cc2ccccc2)C1,-10,-1,·
Cc1ccccc1-c1ccc(C2[C@H]3CNC[C@@H]2N3Cc2cccnc2)cc1 (stereo not given in full),-16,1,·
CCc1cccc(C)c1NC(=O)CSc1nnc(-c2ccc(Cl)cc2Cl)n1C,·,·,-1
COCC(=O)NC[C@@H]1[C@@H](c2ccccc2)[C@@H](CO)N1C(C)=O,-27,2,·
O=C(Oc1ccc(-c2ccccc2)cc1)C(Cc1ccccc1)N1C(=O)C2C3CCC(C3)C2C1=O (stereo not given),·,·,0
CO[C@@H]1CN(C)C(=O)c2cc(NC(=O)Nc3ccc(F)cc3)ccc2OC[C@H](C)NC[C@H]1C,-8,0,0
CCCNC(=O)N1C[C@@H](C)[C@@H](OC)CN(C)C(=O)c2ccc(NS(=O)(=O)CC(F)(F)F)cc2OC[C@@H]1C,29,2,0
N#Cc1ccc(-c2ccc(C3[C@@H]4CN(C(=O)C5CCCC5)C[C@H]3N4)cc2)cc1 (stereo not given in full),-81*,-1,·
C[C@@H]1CCCCO[C@@H](CN(C)C(=O)Nc2ccc(C(F)(F)F)cc2)[C@H](C)CN([C@@H](C)CO)C(=O)c2cc(NS(=O)(=O)c3ccccc3)ccc2O1,-17,0,·
O=C(NC[C@@H]1[C@H](c2ccccc2)[C@H](CO)N1CC1CC1)c1cccnc1,-8,0,·
CO[C@@H]1CN(C)C(=O)c2cc(NC(=O)Cc3ccccc3)ccc2OC[C@@H](C)N(C(C)=O)C[C@@H]1C,-4,0,0
C[C@@H]1CN([C@H](C)CO)C(=O)c2cc(NC(=O)Nc3ccc(C(F)(F)F)cc3)ccc2O[C@H]1CN(C)C,9,0,1
CCC(=O)N1CC2(CN(Cc3ccc(Cl)cc3)C2)c2c(n(C)c3cc(OC)ccc23)[C@@H]1CO,-65,1,·
CCc1csc(N2[C@H](C#N)[C@H](c3ccccc3-c3ccc(F)cc3)[C@H]2CO)n1,-93*,-2,·
C[C@@H]1CN([C@H](C)CO)C(=O)c2cc(NC(=O)Cc3ccccc3)ccc2O[C@@H](C)CCCCO[C@@H]1CN(C)S(=O)(=O)c1cccs1,-81*,0,0
Cc1ccc(S(=O)(=O)Nc2ccc3c(c2)C(=O)N([C@H](C)CO)C[C@@H](C)[C@H](CN(C)S(=O)(=O)c2ccccc2)OCCCC[C@@H](C)O3)cc1,-58,-3,·
C[C@@H]1CN([C@@H](C)CO)C(=O)c2cc(NC(=O)Nc3ccc(C(F)(F)F)cc3)ccc2O[C@H]1CN(C)CC1CCCCC1,-86*,16,1
C[C@@H]1CN([C@H](C)CO)C(=O)c2cccc(NC(=O)c3ccc(-c4nccs4)cc3)c2O[C@H]1CN(C)Cc1ccc2c(c1)OCO2,-92*,-3,·
C/C=C/c1ccc2c(c1)O[C@@H](CN(C)C(=O)Cc1cccnc1)[C@H](C)CN([C@H](C)CO)S2(=O)=O,0,1,12
C[C@H](CO)N1C[C@H](C)[C@@H](CN(C)Cc2ccc3c(c2)OCCO3)OCc2cn(nn2)CCCC1=O,7,-2,·
SMILES,Pf Dd2 inh,GASC1 inh,IDH1 R132H inh
CC(C)NC(=O)N(C)C[C@@H]1Oc2ccc(NC(=O)CCCN(C)C)cc2C(=O)N([C@H](C)CO)C[C@H]1C,4,0,0
C[C@@H]1CN([C@@H](C)CO)S(=O)(=O)c2ccc(/C=C/c3ccccc3)cc2O[C@H]1CN(C)Cc1cncnc1,-89*,-2,0
COc1cccc(NC(=O)N(C)C[C@@H]2Oc3cc(/C=C/c4ccccc4)ccc3S(=O)(=O)N([C@@H](C)CO)C[C@H]2C)c1,-39,1,·
C[C@H](C(=O)N(C)C[C@H]1OCc2ccccc2-c2c(n(C)c3ccccc23)C(=O)N([C@@H](C)CO)C[C@H]1C)c1ccccc1,-78,-2,·
C[C@H]1CN([C@@H](C)CO)C(=O)c2cccc(NC(=O)Nc3ccccc3)c2O[C@H]1CN(C)Cc1ccc(C(=O)Nc2ccccc2N)cc1,-73,2,·
COc1ccc(S(=O)(=O)N(C)C[C@H]2OCCCC[C@H](C)Oc3ccc(NS(=O)(=O)c4ccc(Cl)cc4)cc3C(=O)N([C@H](C)CO)C[C@@H]2C)cc1,-87*,-1,·
COc1ccc(S(=O)(=O)Nc2ccc3c(c2)C(=O)N([C@@H](C)CO)C[C@H](C)[C@@H](CN(C)C(=O)Nc2ccc(C(F)(F)F)cc2)OCCCC[C@H](C)O3)cc1,-75,1,0
CN1C(=O)c2cc(NC(=O)Cc3cccs3)ccc2OC[C@@H]2O[C@H](CC(=O)NCCc3ccncc3)CC[C@@H]21,·,-1,·
COCC#Cc1ccc2c(c1)O[C@H](CN(C)C(=O)c1ccccc1)[C@H](C)CN([C@@H](C)CO)S2(=O)=O,-27,-1,0
COCCNC(=O)c1ccccc1NC(=O)c1ccc([N+](=O)[O-])cc1,·,·,0
C[C@H]1CCCCO[C@@H](CN(C)Cc2ccc3c(c2)OCO3)[C@@H](C)CN([C@@H](C)CO)C(=O)c2cc(NC(=O)Cc3ccccc3)ccc2O1,-83*,1,1
COc1ccc(NC(=O)Nc2cccc3c2O[C@@H](CN(C)Cc2ccc(C(=O)Nc4ccccc4N)cc2)[C@@H](C)CN([C@H](C)CO)C3=O)cc1,-66,15,0
C[C@@H]1CCCCO[C@@H](CN(C)Cc2ccc3c(c2)OCO3)[C@@H](C)CN([C@@H](C)CO)C(=O)c2cc(NC(=O)Nc3ccc(C(F)(F)F)cc3)ccc2O1,-56,0,·
C[C@H](CO)N1C[C@H](C)[C@@H](CN(C)C(=O)Nc2ccc(C(F)(F)F)cc2)OCCCC[C@H](C)Oc2ccc(NC(=O)C3CCCCC3)cc2C1=O,-86*,0,·
C[C@@H]1CN([C@H](C)CO)S(=O)(=O)c2ccc(/C=C/c3ccccc3)cc2O[C@H]1CN(C)C(=O)Nc1cc(F)ccc1F,-84*,-7,2
CCCNC(=O)N1CC2(CCN(Cc3cccc(OC)c3)CC2)c2c(n(C)c3cc(OC)ccc23)[C@@H]1CO,-89*,0,·
Cc1ncc(CO)c(/C=N/NC(=O)c2ccccn2)c1O,·,·,0
C[C@H]1CN([C@@H](C)CO)C(=O)c2cc(NC(=O)CCCCCC(=O)Nc3ccccc3N)ccc2O[C@@H]1CN(C)Cc1ccc2c(c1)OCO2,-74,1,1

# Bioassay records: PubChem, Broad Institute
